From ChEMBL document CHEMBL1667736, “Tirucallane triterpenoids from Cornus walteri” (J Nat Prod, 2011)

What was measured:
Type in all cases: functional, cell-based
XF498 = experiment: Cytotoxicity against human XF498 cells by SRB assay
In short: (§1)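 Sulforhodamine B (SRB) cytotoxicity assay on cultured human cancer lines: A549 (non-small cell lung adenocarcinoma), SK-OV-3 (ovarian), SK-MEL-2 (skin melanoma), XF498 (CNS). Assays were run at the Korea Research Institute of Chemical Technology. Etoposide served as positive control. Potency is expressed as IC50 in µM.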

SK-MEL-2 = experiment: Cytotoxicity against human SK-MEL-2 cells by SRB assay; in short: as §1
A549 = experiment: Cytotoxicity against human A549 cells by SRB assay; in short: as §1
SK-OV-3 = experiment: Cytotoxicity against human SKOV3 cells by SRB assay; in short: as §1

Q: With `C=C(C)/C=C/C[C@H](C)[C@@H]1CC[C@]2(C)C3=CCC4C(C)(C)C(=O)CC[C@]4(C)[C@H]3CC[C@@]12C` (stereo not given in full) [CORNUSALTERIN D] as the molecule, how does the IC50 (XF498) read?
A: Its IC50 is 17.8 µM.

Q: And the IC50 (SK-MEL-2)?
A: Its IC50 is 12.7 µM.

Q: What about the IC50 (A549) of the same molecule?
A: The IC50 was 26.9 µM.

Q: And the IC50 (SK-OV-3)?
A: The IC50 was 14.5 µM.

Q: How did the IC50 (XF498) turn out when `CC(C)=C[C@H]1C[C@@H]([C@@H]2CC[C@]3(C)C4=CCC5C(C)(C)C(=O)CC[C@]5(C)[C@H]4CC[C@@]23C)CO1` (stereo not given in full) [DEOXYFLINDISSONE] was run?
A: The IC50 was 5.1 µM.

Q: What about the IC50 (SK-MEL-2) of the same molecule?
A: The IC50 was 6.07 µM.

Q: And the IC50 (A549)?
A: The IC50 was 4.02 µM.

Q: And the IC50 (SK-OV-3)?
A: Its IC50 is 3.64 µM.

Q: How did the IC50 (XF498) turn out when `CC(C)=C[C@@H]1C[C@@H]([C@@H]2CC[C@]3(C)C4=CCC5C(C)(C)C(=O)CC[C@]5(C)[C@H]4CC[C@@]23C)CO1` (stereo not given in full) [CORNUSALTERIN L] was run?
A: The IC50 was 5.81 µM.

Q: And the IC50 (SK-MEL-2)?
A: The IC50 was 4.73 µM.

Q: And the IC50 (A549)?
A: Its IC50 is 4.29 µM.

Q: And the IC50 (SK-OV-3)?
A: The IC50 was 3.82 µM.

Q: How did the IC50 (XF498) turn out when `COC(C)(C)/C=C/C[C@H](C)[C@@H]1CC[C@]2(C)[C@@H]3CCC4C(C)(C)[C@@H](O)CC[C@]4(C)[C@H]3CC[C@@]12C` (stereo not given in full) [CORNUSALTERIN C] was run?
A: Its IC50 is 17.6 µM.

Q: And the IC50 (SK-MEL-2)?
A: The IC50 was 11.9 µM.

Q: And the IC50 (A549)?
A: Its IC50 is 23.6 µM.

Q: And the IC50 (SK-OV-3)?
A: The IC50 was 16.5 µM.

Q: For `CO[C@@H](C=C(C)C)C[C@H](C)[C@@H]1CC[C@]2(C)C3=CCC4C(C)(C)[C@@H](O)CC[C@]4(C)[C@H]3CC[C@@]12C` (stereo not given in full) [CORNUSALTERIN J], which IC50 (XF498) is on record?
A: The IC50 was 18.2 µM.

Q: And the IC50 (SK-MEL-2)?
A: Its IC50 is 12.3 µM.

Q: What about the IC50 (A549) of the same molecule?
A: The IC50 was 25.4 µM.

Q: What about the IC50 (SK-OV-3) of the same molecule?
A: Its IC50 is 17.8 µM.

Q: For `CO[C@@H](C=C(C)C)C[C@H](C)[C@@H]1CC[C@]2(C)C3=CCC4C(C)(C)C(=O)CC[C@]4(C)[C@H]3CC[C@@]12C` (stereo not given in full) [CORNUSALTERIN G], which IC50 (XF498) is on record?
A: Its IC50 is 20.5 µM.

Q: And the IC50 (SK-MEL-2)?
A: Its IC50 is 18 µM.

Q: And the IC50 (A549)?
A: Its IC50 is 29.9 µM.

Q: And the IC50 (SK-OV-3)?
A: Its IC50 is 26.9 µM.

Q: `COC(C)(C)/C=C/C[C@H](C)[C@@H]1CC[C@]2(C)[C@@H]3CCC4C(C)(C)C(=O)CC[C@]4(C)[C@H]3CC[C@@]12C` (stereo not given in full) [CORNUSALTERIN B] was tested. Which IC50 (XF498) did it give?
A: The IC50 was 28.7 µM.

Q: And the IC50 (SK-MEL-2)?
A: Its IC50 is 18 µM.

Q: What about the IC50 (A549) of the same molecule?
A: Its IC50 is 28.8 µM.

Q: What about the IC50 (SK-OV-3) of the same molecule?
A: Its IC50 is 19.2 µM.

Q: For `CC(C)CCC[C@H](C)[C@@H]1CC[C@]2(C)C3=CCC4C(C)(C)C=CC(=O)[C@]4(C)[C@H]3CC[C@@]12C` (stereo not given in full) [CORNUSALTERIN F], which IC50 (XF498) is on record?
A: Its IC50 is 24.6 µM.

Q: What about the IC50 (SK-MEL-2) of the same molecule?
A: The IC50 was 21.4 µM.

Q: And the IC50 (A549)?
A: Its IC50 is 27 µM.

Q: And the IC50 (SK-OV-3)?
A: The IC50 was 27.3 µM.

Q: Which results are given for `CO[C@H](C=C(C)C)C[C@H](C)[C@@H]1CC[C@]2(C)C3=CCC4C(C)(C)C(=O)CC[C@]4(C)[C@H]3CC[C@@]12C` (stereo not given in full) [CORNUSALTERIN H]?
A: IC50 (XF498): 18.6 µM; IC50 (SK-MEL-2): 17.7 µM; IC50 (A549): 28.5 µM; IC50 (SK-OV-3): 21.4 µM

Q: What does the source list for `CC(C)CCC[C@H](C)[C@@H]1CC[C@]2(C)C3=CCC4C(C)(C)C(=O)C=C[C@]4(C)[C@H]3CC[C@@]12C` (stereo not given in full) [CORNUSALTERIN E]?
A: IC50 (XF498): 13.1 µM; IC50 (SK-MEL-2): 12.5 µM; IC50 (A549): 18.4 µM; IC50 (SK-OV-3): 14.1 µM

Q: How did the IC50 (XF498) turn out when `CO[C@H](C=C(C)C)C[C@H](C)[C@@H]1CC[C@]2(C)C3=CCC4C(C)(C)C(=O)CC[C@]4(C)C3=CC[C@@]12C` (stereo not given in full) [CORNUSALTERIN I] was run?
A: Its IC50 is 12.3 µM.

Q: And the IC50 (SK-MEL-2)?
A: Its IC50 is 10.4 µM.

Q: And the IC50 (A549)?
A: The IC50 was 17.6 µM.

Q: What about the IC50 (SK-OV-3) of the same molecule?
A: Its IC50 is 13.5 µM.

Q: For `CC(C)CCC[C@H](C)[C@@H]1CC[C@]2(C)[C@@H]3CC=C4C(C)(C)C(=O)C[C@@H](O)[C@]4(C)[C@H]3CC[C@@]12C` [CORNUSALTERIN K], which IC50 (XF498) is on record?
A: The IC50 was 12 µM.

Q: And the IC50 (SK-MEL-2)?
A: The IC50 was 12.4 µM.

Q: And the IC50 (A549)?
A: Its IC50 is 11.7 µM.

Q: And the IC50 (SK-OV-3)?
A: Its IC50 is 12.8 µM.

Q: For `COc1cc([C@@H]2c3cc4c(cc3[C@@H](O[C@@H]3O[C@@H]5CO[C@@H](C)O[C@H]5[C@H](O)[C@H]3O)[C@H]3COC(=O)[C@H]23)OCO4)cc(OC)c1O` [ETOPOSIDE], which IC50 (XF498) is on record?
A: The IC50 was 1.72 µM.

Q: What about the IC50 (SK-MEL-2) of the same molecule?
A: The IC50 was 1.17 µM.

Q: What about the IC50 (A549) of the same molecule?
A: The IC50 was 1.85 µM.

Q: And the IC50 (SK-OV-3)?
A: Its IC50 is 1.81 µM.

Q: Which results are given for `COC(C)(C)/C=C/C[C@H](C)[C@@H]1CC[C@]2(C)C3=CCC4C(C)(C)[C@@H](O)CC[C@]4(C)[C@H]3CC[C@@]12C` (stereo not given in full) [CORNUSALTERIN A]?
A: IC50 (XF498): 17.4 µM; IC50 (SK-MEL-2): 12.1 µM; IC50 (A549): 22.2 µM; IC50 (SK-OV-3): 12.5 µM

Q: Which IC50 (XF498) does the source give for `COC(C)(C)/C=C/C[C@H](C)[C@@H]1CC[C@]2(C)C3=CCC4C(C)(C)C(=O)CC[C@]4(C)[C@H]3CC[C@@]12C` (stereo partly drawn) [(-)-LEUCOPHYLLONE] here?
A: Its IC50 is 18.2 µM.

Q: What about the IC50 (SK-MEL-2) of the same molecule?
A: The IC50 was 21.2 µM.

Q: What about the IC50 (A549) of the same molecule?
A: The IC50 was 24.9 µM.

Q: What about the IC50 (SK-OV-3) of the same molecule?
A: The IC50 was 18 µM.
